The IC50 is the point on the concentration scale where inhibition reaches its midpoint.

The target in one data set is T1, Midkine (Homo sapiens, UniProt P21741).
T1 sequence (P21741 whole entry): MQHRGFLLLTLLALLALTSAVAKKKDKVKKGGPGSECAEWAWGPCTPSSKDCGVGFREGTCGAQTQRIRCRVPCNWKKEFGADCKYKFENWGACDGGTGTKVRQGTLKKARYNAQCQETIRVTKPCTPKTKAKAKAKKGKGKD
In words: Inhibition of fluorescein labelled heparin-like hexasaccharide probe binding to recombinant human midkine after 5 mins by fluorescence polarization assay. An outline of the steps: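 Recombinant human midkine at 63 nM final with 10 nM fluorescein-labelled heparin-like hexasaccharide probe in PBS (10 mM, pH 7.4) plus 0.5% BSA. […] Shaken 5 min in the dark; polarization read at ex 485 / em 535 nm. Triplicate wells averaged, one-site competition fit for IC50. At least three independent experiments.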

Data set [1] concerns the target Fibroblast growth factor 2 (Homo sapiens, UniProt P09038). Nature of the data set: Inhibition of fluorescein labelled heparin-like hexasaccharide probe binding to recombinant human FGF-2 after 5 mins by fluorescence polarization assay. Background: Polarisation of emitted light reports the rotation of a fluorescent probe.
A short description of data set [2]: Solubility of the compound in PBS buffer at 100 uM at pH 7.4 in presence of 1% DMSO. Format: physicochemical. The conditions noted are these: pH 7.4, 100 µM.

Fibroblast growth factor 2, sequence (P09038 143-288 limits assumed): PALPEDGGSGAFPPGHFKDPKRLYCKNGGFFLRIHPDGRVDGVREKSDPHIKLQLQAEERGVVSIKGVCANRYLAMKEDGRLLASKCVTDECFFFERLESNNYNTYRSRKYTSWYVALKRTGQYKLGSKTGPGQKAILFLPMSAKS

As for `COc1ccc(O[C@@H]2O[C@H](C(=O)OCc3ccccc3)[C@@H](O[C@@H]3O[C@H](COS(=O)(=O)O)[C@@H](OS(=O)(=O)O)[C@H](O[C@@H]4O[C@H](C(=O)OCc5ccccc5)[C@@H](O[C@@H]5O[C@H](COS(=O)(=O)O)[C@@H](OS(=O)(=O)O)[C@H](OC(=O)CCC(C)=O)[C@H]5NC(=O)C(F)(F)F)[C@H](OCc5ccccc5)[C@H]4OC(=O)c4ccccc4)[C@H]3NC(=O)C(F)(F)F)[C@H](OCc3ccccc3)[C@H]2OC(=O)c2ccccc2)cc1`, the values for the IC50 (on Midkine; in data set [1]) were 1.3 µM and 42 µM, respectively.
As for `COc1ccc(O[C@@H]2O[C@H](COC(=O)CCC(F)(F)C(F)(F)C(F)(F)C(F)(F)C(F)(F)C(F)(F)C(F)(F)C(F)(F)F)[C@@H](O[C@@H]3O[C@H](CO[SH+]([O-])(O)O)[C@@H](O[SH+]([O-])(O)O)[C@H](O[C@@H]4O[C@H](COC(=O)C(C)(C)C)[C@@H](O[C@@H]5O[C@H](CO[SH+]([O-])(O)O)[C@@H](O[SH+]([O-])(O)O)[C@H](OC(=O)CCC(C)=O)[C@H]5N5C(=O)c6ccccc6C5=O)[C@H](OCc5ccccc5)[C@H]4OC(=O)c4ccccc4)[C@H]3N3C(=O)c4ccccc4C3=O)[C@H](OCc3ccccc3)[C@H]2OC(=O)c2ccccc2)cc1`, in data set [2], the solubility entry is given as “Soluble”.
Turning to `COc1ccc(O[C@@H]2O[C@H](C(=O)O)[C@@H](O[C@@H]3O[C@H](COS(=O)(=O)O)[C@@H](OS(=O)(=O)O)[C@H](O[C@@H]4O[C@H](C(=O)O)[C@@H](O[C@@H]5O[C@H](COS(=O)(=O)O)[C@@H](OS(=O)(=O)O)[C@H](O)[C@H]5NC(C)=O)[C@H](O)[C@H]4O)[C@H]3NC(C)=O)[C@H](O)[C@H]2O)cc1`, the IC50 at Midkine amounted to 254 µM; in data set [1], 271 µM.

For the origin of these results see ChEMBL document CHEMBL4184260, “Fluorous-tag assisted synthesis of a glycosaminoglycan mimetic tetrasaccharide as a high-affinity FGF-2 and midkine ligand” (Bioorg Med Chem, 2018).
